Hits are enriched below; roughly 2.2% of the tested compounds scored in any of these assays.
rRNA inh HTS – inhibits bacterial ribosomal RNA function over humanized ribosomes; E. coli WT GFP vs humanized-ribosome RFP mutants, fluorescence, 24 h; stronger effect = lower value; DMSO median 0, no signal -100; hit rate 1.6% among 350,000; AID 720706; GFP signal change (wild-type ribosome), % (concentration not given with the values);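 active = significant combined selectivity score with lowered wild-type GFP, culture density cut under 30%, mutant RFP and density less affected; inactive = any of these conditions unmet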
PglD DTNB – inhibitors of Campylobacter jejuni PglD acetyltransferase; AID 602405; purified PglD enzyme, DTNB colorimetric CoA detection; hit rate 0.098% among 360,000; inhibition, % at 12.5 µM; in the data active = inhibition above about 16%, passing the limit was not always enough
Cneo AK release – Cryptococcus neoformans lysis via adenylate kinase release. C. neoformans lysis, adenylate kinase release luminescence, 4 h; normalised: neutral wells 0, clomiphene wells 100. lysis activity, % at 15 µM. hit rate 0.2% among 360,000. AID 651654;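 active = mean lysis activity across replicates of at least 80%, whatever share of replicates individually reach that level; inactive = mean lysis activity below 80%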
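Assay system: log-phase C. neoformans yeast / Quantity: yeast cell density of 5 × 10^6 cells/mL / Medium: fresh YPD growth medium / Compound: single dose / Timing: static 4 h at 37 °C with compound, 1 h detection / Measured by: adenylate kinase release luminescence / Read-out: lysis from increased AK signal / Benchmarks: Clomiphene as positive lysis control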
SUMO Mot1 rescue – blocks SUMOylation pathway, rescuing yeast Mot1-301 growth. S. cerevisiae Mot1-301 growth rescue, ATP luminescence, 38.5C; percent above DMSO median, 100 means doubled. growth rescue, % at 18.8 µM. hit rate 1% among 320,000. AID 2716;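 active = every valid replicate shows activation above 250% relative to neutral control wells; inactive = the rest, any valid replicate at or below 250%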;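 note: OY570 slx delta 5 strain wells were the positive control but not used for scaling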
CR mimetic SO – yeast age-related superoxide inhibition as caloric restriction mimetic | hit rate 0.18% among 330,000 | S. cerevisiae aged cells, superoxide DHE fluorescence; stronger effect = lower value | AID 2690 | superoxide response (% of plate mean), % at 10 µM;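 active = superoxide response under a set limit, about three screen SD below normal, cut at about 65% in these data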;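 note: yeast aged for seven days with compound at 30 °C before DHE staining; 100% = average MFI of all compound-treated wells on the plate with controls excluded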
An asterisk follows results filed as active.

What do the screens show for `CCS(=O)(=O)N1CCCCN2[C@H](CO)[C@@H](c3ccc(-c4ccc(C#N)cc4)cc3)[C@@H]2C1`?
rRNA inh HTS: -4.1; PglD DTNB: -3.0; Cneo AK release: 87.9*

What do the screens show for `CCCC(=O)Nc1ccc2c(c1)C(=O)N(C)[C@H]1CC[C@@H](CC(=O)NCCN3CCCCC3)O[C@H]1CO2`?
rRNA inh HTS: 1.1; PglD DTNB: -0.6; Cneo AK release: -3.4

How did O=C(c1cc(COc2ccc3ncccc3c2)on1)N1CCCC1 do in these assays?
rRNA inh HTS: -23.6*; PglD DTNB: -1.3; Cneo AK release: -0.2; SUMO Mot1 rescue: 160.4; CR mimetic SO: 107.1

What do the screens show for `Cc1noc(C)c1NC(=O)N(C)C[C@@H]1Oc2ccc(NC(=O)C3CCCCC3)cc2CC(=O)N([C@@H](C)CO)C[C@@H]1C`?
rRNA inh HTS: 2.2; PglD DTNB: 0.1; Cneo AK release: 6.5

Results for O=C(NCc1cccc(Cl)c1)c1ccc2c(c1)SC1=NS(=O)(=O)CCN12 ?
rRNA inh HTS: 3.5; SUMO Mot1 rescue: 136.3; CR mimetic SO: 107.1

What do the screens show for `C[C@@H]1CCCCO[C@@H](CN(C)Cc2ccncc2)[C@H](C)CN([C@@H](C)CO)C(=O)c2cc(NC(=O)NC3CCCCC3)ccc2O1`?
rRNA inh HTS: -4.8; PglD DTNB: -1.6; Cneo AK release: 2.7

How did CN1C(=O)c2cc(NC(=O)C3CCCC3)ccc2OC[C@H]2O[C@H](CC(=O)NCc3ccccc3F)CC[C@@H]21 do in these assays?
rRNA inh HTS: -0.1

Results for Cn1c(N2CCN(C(c3ccccc3)c3ccccc3)CC2)nc2ccccc21 ?
rRNA inh HTS: -26.2*; PglD DTNB: 2.3; Cneo AK release: 0.5; SUMO Mot1 rescue: 4.8; CR mimetic SO: 91.2

What do the screens show for `Cc1cc(F)ccc1S(=O)(=O)Nc1ccccc1C(=O)NCc1cccnc1`?
rRNA inh HTS: -23.6*; CR mimetic SO: 106.6

Results for COc1ccc(NC(=O)Nc2ccc3c(c2)C(=O)N([C@@H](C)CO)C[C@H](C)[C@@H](CN(C)Cc2ccc(C(=O)O)cc2)OCCCC[C@@H](C)O3)cc1 ?
rRNA inh HTS: -2.4; PglD DTNB: 0.4; Cneo AK release: 1.3

What do the screens show for `O=C(O)c1ccn2c(C(=O)c3ccccc3)c(-c3ccccc3)cc2c1`?
rRNA inh HTS: -25.8*; PglD DTNB: -4.4; Cneo AK release: 4.1; SUMO Mot1 rescue: 14.1; CR mimetic SO: 80.8

What do the screens show for `O=C(NCc1csc(-c2cccs2)n1)Nc1ccc(C(F)(F)F)cc1`?
rRNA inh HTS: -7.9; PglD DTNB: 5.1; Cneo AK release: 1.6; SUMO Mot1 rescue: 3.5; CR mimetic SO: 99.8

How did C[C@H]1CN([C@@H](C)CO)S(=O)(=O)c2ccc(C#Cc3cccc(F)c3)cc2O[C@@H]1CN(C)C(=O)NC1CCCCC1 do in these assays?
rRNA inh HTS: -1.6; PglD DTNB: 0.0; Cneo AK release: 102.2*

How did CO[C@H]1CN(C)C(=O)c2cc(NS(C)(=O)=O)ccc2OC[C@H](C)N(S(C)(=O)=O)C[C@@H]1C do in these assays?
rRNA inh HTS: -0.1; PglD DTNB: -0.1; Cneo AK release: -0.6

How did COc1ccccc1-c1ccc([C@@H]2C[C@H]3[C@H](CON3C)CN2C(=O)c2ccco2)cc1 do in these assays?
rRNA inh HTS: -1.0; PglD DTNB: -6.0; Cneo AK release: -0.9

How did CCN(Cc1ccccc1)c1ccc(/C=N/N2CCOCC2)cc1 do in these assays?
rRNA inh HTS: -21.8*; SUMO Mot1 rescue: 7.3; CR mimetic SO: 99.8

Results for CN(C(=O)COC(=O)c1cnc(Cl)c(Cl)c1)C1CCCCC1 ?
rRNA inh HTS: -14.2*; PglD DTNB: 3.9; Cneo AK release: -1.0; SUMO Mot1 rescue: -3.4; CR mimetic SO: 100.3

Results for Cc1ccc(CSCC(=O)NCc2ccc3c(c2)OCO3)cc1 ?
rRNA inh HTS: -22.7*; SUMO Mot1 rescue: 32.4; CR mimetic SO: 100.8

Results for Cc1nnc(SCC(=O)N2CCN(S(=O)(=O)c3ccccc3)CC2)n1Cc1ccccc1 ?
PglD DTNB: 1.5; Cneo AK release: -1.6; SUMO Mot1 rescue: 0.6; CR mimetic SO: 103.5

What do the screens show for `CC[C@@]1(C(=O)OC)N[C@H](CN(C)C(=O)Nc2ccc(C(F)(F)F)cc2)[C@@H]2C(=O)N(C)C(=O)[C@@H]21`?
rRNA inh HTS: 7.0; PglD DTNB: -2.7; Cneo AK release: -0.4; CR mimetic SO: 90.8

What do the screens show for `COc1ccc(-c2csc(NC3OC(=O)c4c3ccc(OC)c4OC)n2)cc1OC` (stereo not given)?
PglD DTNB: -0.3; Cneo AK release: 2.0; SUMO Mot1 rescue: -11.1; CR mimetic SO: 97.5

How did CCCCNS(=O)(=O)c1ccc2nc(SCC(=O)c3ccccc3OC)[nH]c2c1 do in these assays?
rRNA inh HTS: -45.4*; PglD DTNB: -0.4; Cneo AK release: 0.0; SUMO Mot1 rescue: -4.6; CR mimetic SO: 91.7

Results for CC(=O)Nc1ccc(S(=O)(=O)Nc2cc(-c3ccccc3)nn2C)cc1 ?
rRNA inh HTS: 12.1; PglD DTNB: -0.1; Cneo AK release: -2.5; SUMO Mot1 rescue: 7.4; CR mimetic SO: 97.1

What do the screens show for `O=C(N[C@@H]1CC[C@@H](CCn2cc(-c3ccccc3)nn2)O[C@H]1CO)c1cnccn1`?
rRNA inh HTS: 1.2; PglD DTNB: -3.2; Cneo AK release: 96.1*

How did C[C@@H]1CN([C@H](C)CO)C(=O)c2cc(C#CC(C)(C)O)cnc2O[C@@H]1CN(C)Cc1cncnc1 do in these assays?
rRNA inh HTS: 4.4; PglD DTNB: 1.1; Cneo AK release: 84.9*

How did C[N+]1(C)CCC(OC(=O)C(O)(c2ccccc2)C2CCCC2)C1 (stereo not given) do in these assays?
PglD DTNB: -3.2; Cneo AK release: 4.1; SUMO Mot1 rescue: 373.1*; CR mimetic SO: 101.5

How did C[C@H]1CCCCO[C@@H](CN(C)C(=O)Cc2ccccc2)[C@@H](C)CN([C@@H](C)CO)C(=O)c2cc(NC(=O)Cc3ccccc3)ccc2O1 do in these assays?
rRNA inh HTS: -0.5; PglD DTNB: -2.2; Cneo AK release: 52.8

How did CC(=O)Nc1sc2c(c1C(c1ccc(Cl)cc1)N1CCOCC1)CCCC2 (stereo not given) do in these assays?
PglD DTNB: 4.0; Cneo AK release: -5.5; SUMO Mot1 rescue: 195.4; CR mimetic SO: 101.7

What do the screens show for `O=S(=O)(NC1CCCC1)c1ccc(S(=O)(=O)N(Cc2cccs2)CC2CCCO2)cc1` (stereo not given)?
rRNA inh HTS: -29.5*; PglD DTNB: 0.9; Cneo AK release: 1.2; SUMO Mot1 rescue: -13.4; CR mimetic SO: 107.9

How did COc1ccc(-c2cnc3c(c2)C(=O)N([C@H](C)CO)C[C@@H](C)[C@@H](CN(C)Cc2ccccc2)O3)cc1 do in these assays?
rRNA inh HTS: 1.2; PglD DTNB: 1.4; Cneo AK release: -1.6

How did C[C@H]1CN([C@@H](C)CO)C(=O)Cc2cc(N(C)C)ccc2O[C@@H]1CN(C)C(=O)Nc1ccc(C(F)(F)F)cc1 do in these assays?
rRNA inh HTS: 1.1; PglD DTNB: 1.8; Cneo AK release: 141.6*

How did NC(=O)c1nnsc1Sc1c(C(N)=O)nnn1-c1cccc(N)c1 do in these assays?
rRNA inh HTS: -27.1*; CR mimetic SO: 96.8

Results for CCOC(=O)C1CCCN(C(=S)Nc2ccc(Nc3ccccc3)cc2)C1 (stereo not given) ?
rRNA inh HTS: -29.9*; PglD DTNB: -2.6; Cneo AK release: -1.0; SUMO Mot1 rescue: 8.5; CR mimetic SO: 95.9

Assay outcomes deposited in PubChem BioAssay by several laboratories.
